The list is not random: actives were taken first. Their share in the collection is about 3.5%.
FN deposit inh = fibronectin deposition inhibition | AID 743247 | AH1F fibroblasts, Alexa488-fibronectin deposition fluorescence, overnight | 350,000 tested, 0.086% active | inhibition, % at 12.6 µM;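 active means mean inhibition across replicates of 30% or more, regardless of how many single replicates reach that level; inconclusive means mean under 30% yet at least half of replicates reach 30%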;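 further: positive control wells lacked labelled fibronectin entirely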
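Assay system: AH1F fibroblast monolayer, labelled fibronectin deposition. Amount: 10000 cells per well. Also added: labelled fibronectin 24 nM. Compound: single-point pinned compound. Incubation: cell attachment 1 h, compound and FN exposure overnight. Detection: fluorescence after three HBSS washes, excitation 485 nm, emission 525 nm. Read-out: inhibition of fibronectin deposition signal.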
PGC1a acetyl inh = lowers PGC1a acetylation signal in U2OS cells; AID 651687; AlphaScreen anti-acetyl-lysine; with virally co-expressed GCN5 acetyltransferase; inhibition, % at 15.6 µM; 350,000 tested, 0.17% active;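 active means every replicate shows inhibition of at least 40%; inconclusive means mean inhibition at least 40% but some replicate below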;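 further: 0% = neutral control wells and 100% = positive control wells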
Env fusion inh = HIV envelope-mediated fusion inhibition; HeLa-JRFL Env/CEM21 cell fusion, luciferase; inhibition, % at 12.3 µM; 360,000 tested, 1.1% active; AID 651610;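 active means mean replicate inhibition score of at least 50 and every replicate individually at or above 50; inconclusive means only one of the two criteria met; inactive means mean below 50 and not all replicates reaching 50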;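 further: 0% = plate neutral controls and 100% = maraviroc near 300 nM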
DENV2 CPE rescue = DENV2-induced cell death inhibition; DENV2-infected cells, cytopathic effect rescue, plate reader; CPE inhibition, % at 9.99 µM; 350,000 tested, 1.7% active; in the data active means CPE inhibition above about 20%, passing the limit was not always enough; inconclusive means no clear call, values can overlap the other calls; tested in BHK-21 cells;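 further: 0% = median of neutral control wells and 100% = median of positive control wells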
PglD DTNB = inhibitors of Campylobacter jejuni PglD acetyltransferase; purified PglD enzyme, DTNB colorimetric CoA detection; inhibition, % at 12.5 µM; 360,000 tested, 0.098% active; in the data active means inhibition above about 16%, passing the limit was not always enough; inconclusive means no clear call, values can overlap the other calls
Ecoli rRNA inh = inhibits bacterial ribosomal RNA function over humanized ribosomes. E. coli WT GFP vs humanized-ribosome RFP mutants, fluorescence, 24 h; stronger effect = lower value; DMSO median 0, no signal -100. 350,000 tested, 1.6% active. GFP signal change (wild-type ribosome), % (test concentration not listed);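 active means significant combined selectivity score with lowered wild-type GFP, culture density cut under 30%, mutant RFP and density less affected; inactive means any of these conditions unmet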
An asterisk follows results filed as active; ! = a repeat was not active; [ ] = remark or other dose.

Screening C[C@H](CO)N1C[C@H](C)[C@@H](CN(C)S(=O)(=O)c2ccc(F)cc2)Oc2c(NC(=O)C3CC3)cccc2C1=O returned FN deposit inh 3, PGC1a acetyl inh 0, Env fusion inh -24[16.7 µM], DENV2 CPE rescue 10, PglD DTNB -3 and Ecoli rRNA inh 0.
For CO[C@@H]1CN(C)C(=O)c2cc(NS(=O)(=O)c3cccc(C)c3)ccc2OC[C@H](C)NC[C@@H]1C the results were FN deposit inh 6, PGC1a acetyl inh -7, Env fusion inh 13[16.7 µM], DENV2 CPE rescue -6, PglD DTNB 4 and Ecoli rRNA inh 1.
`Nc1nc(Cl)nc2c1ncn2C1OC(CO)C(O)C1O` (stereo not drawn) gave PGC1a acetyl inh -6, DENV2 CPE rescue 1 and PglD DTNB -3.
Screening O=C(CCC1CCCN(C(=O)c2cc(C3CC3)[nH]n2)C1)N1CCN(c2ccccn2)CC1 (stereo not drawn) returned FN deposit inh 10, PGC1a acetyl inh 98*, Env fusion inh 18, DENV2 CPE rescue -2 and Ecoli rRNA inh 2.
Screening O=C(Nc1cccc(NC(=O)c2cccs2)c1)c1ccc2c(c1)OCO2 returned FN deposit inh 0, Env fusion inh 11, DENV2 CPE rescue -5, PglD DTNB -2 and Ecoli rRNA inh -34*.
Screening CCCCCn1c(CNC(=O)c2cccs2)nc2ccccc21 returned FN deposit inh -2, PGC1a acetyl inh -2, Env fusion inh 24 and PglD DTNB 3.
For O=C1[C@@H](Oc2ccccc2)[C@@H](c2ccncc2)N1c1ccncc1 the results were FN deposit inh 13, PGC1a acetyl inh 1, Env fusion inh -13, DENV2 CPE rescue 28*, PglD DTNB -5 and Ecoli rRNA inh 7.
For C[C@H](NC(=O)C[C@H]1C=C[C@@H](NC(=O)C2CC2)[C@H](CO)O1)c1ccccc1 the results were FN deposit inh -2, PGC1a acetyl inh -6, Env fusion inh -11[16.7 µM], DENV2 CPE rescue 2, PglD DTNB -1 and Ecoli rRNA inh 0.
Screening C[C@@H]1CN([C@@H](C)CO)C(=O)c2cc(NC(=O)NC3CCCCC3)ccc2O[C@@H](C)CCCCO[C@H]1CN(C)Cc1ccc2c(c1)OCO2 returned PGC1a acetyl inh -2, Env fusion inh -9[16.7 µM], DENV2 CPE rescue 45*, PglD DTNB 4 and Ecoli rRNA inh -2.
Screening C[C@@H]1CCCCO[C@@H](CN(C)S(=O)(=O)c2ccc(Cl)cc2)[C@@H](C)CN([C@@H](C)CO)C(=O)c2cc(NC(=O)Nc3ccc(F)cc3)ccc2O1 returned FN deposit inh -7, PGC1a acetyl inh 0, Env fusion inh -70[16.7 µM], DENV2 CPE rescue 29*, PglD DTNB 2 and Ecoli rRNA inh 1.
`Cc1cc(C)cc(N(CC(=O)NC2CCCCCC2)S(=O)(=O)c2c(C)[nH]c(=O)[nH]c2=O)c1` gave FN deposit inh -1, PGC1a acetyl inh -3, Env fusion inh -4, DENV2 CPE rescue 8 and Ecoli rRNA inh -5.
For CN(C)/C=C/C(=O)/C=C/c1ccc(Cl)cc1 the results were FN deposit inh 3, PGC1a acetyl inh 10, Env fusion inh -15 and Ecoli rRNA inh -2.
For Nc1[nH]c(C(=O)c2ccc(Br)cc2)c(-c2c(F)cccc2F)c1C(=O)NCCc1c[nH]c2ccccc12 the results were FN deposit inh -1, Env fusion inh 12 and DENV2 CPE rescue 39*.
`O=C(OCc1nnc(-c2ccccc2)o1)c1ccc2c(c1)OCCO2` gave PGC1a acetyl inh 4 and PglD DTNB -2.
Screening CCCn1nc(NS(=O)(=O)c2ccccc2[N+](=O)[O-])c2cc3ccccc3nc21 returned FN deposit inh 1, PGC1a acetyl inh -13, Env fusion inh -30, DENV2 CPE rescue -5, PglD DTNB -2 and Ecoli rRNA inh -21*.
Screening Cc1ccc(S(=O)(=O)N(C(=O)c2ccncc2)c2ccc(OC(=O)c3ccncc3)cc2)cc1 returned FN deposit inh 0.
COc1ccc(NC(=O)N(C)C[C@H]2Oc3ccc(NC(=O)Cn4cnnn4)cc3C(=O)N([C@@H](C)CO)C[C@@H]2C)cc1 was read as PGC1a acetyl inh -11, DENV2 CPE rescue 5, PglD DTNB 6 and Ecoli rRNA inh 2.
`COc1ccc2nc(-c3ccc(Cl)cc3)cc(C(=O)O)c2c1` gave PGC1a acetyl inh 8, Env fusion inh -20, DENV2 CPE rescue -1, PglD DTNB 0 and Ecoli rRNA inh -33*.
CN(C)C(=O)[C@H]1[C@H](CO)[C@H]2Cn3c(ccc(-c4cncnc4)c3=O)[C@H]2N1Cc1cc(F)ccc1F was read as Env fusion inh 6[16.7 µM], DENV2 CPE rescue 18, PglD DTNB 2 and Ecoli rRNA inh 2.
For COc1ccc(N2CCN(Cc3cc4c(cc3O)CCC4)CC2)cc1 the results were FN deposit inh 10, PGC1a acetyl inh 7, Env fusion inh 22 and PglD DTNB 2.
`CCOC(=O)c1csc(NC(=O)c2cc(=O)c3ccccc3o2)n1` gave FN deposit inh 7, Env fusion inh -24, DENV2 CPE rescue 6 and Ecoli rRNA inh -26*.
Screening CCCCCC(=C/c1ccccc1)/C=N/Nc1ccc(S(=O)(=O)N2CCOCC2)cc1[N+](=O)[O-] returned PGC1a acetyl inh -6, Env fusion inh -4, DENV2 CPE rescue 32*, PglD DTNB -1 and Ecoli rRNA inh 3.
CCC(C(=O)NC1CCCC1)n1c(-c2ccncc2)nc2ccccc21 (stereo not drawn) was read as FN deposit inh -5, Env fusion inh -3, DENV2 CPE rescue 6 and Ecoli rRNA inh 4.
Screening C=Cn1cc[n+](CC(=O)c2cc(C(C)(C)C)c(O)c(C(C)(C)C)c2)c1 returned FN deposit inh 2, PGC1a acetyl inh 4, Env fusion inh -137, DENV2 CPE rescue inconclusive, PglD DTNB -8 and Ecoli rRNA inh -19*.
Screening CN1[C@@H]2Cn3c(ccc(C4=CCCC4)c3=O)[C@H]1[C@@H](C(=O)N1CCCCC1)[C@@H]2CO returned DENV2 CPE rescue 110*, PglD DTNB 2 and Ecoli rRNA inh 4.

From PubChem
